Hits are enriched below; roughly 11% of the tested compounds scored in any of these assays.
M1 ag = M1 muscarinic receptor agonists, primary screen, CHO-M1 cells, Fluo-4 calcium, agonist mode; Fluo-4 calcium fluorescence; hits give high values; B-score at 10 µM; actives 3% (n = 64,000); AID 626, 2007;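 active means fluorescence rise, raw or as B-score row- and column-corrected plate score, outside the 99.7% band of its plate's samples, either direction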
M1 antag = antagonists of rat M1 muscarinic receptor; actives 3.4% (n = 64,000); Muscarinic acetylcholine receptor M1 (Rattus norvegicus), P08482; CHO-M1 cells, Fluo-4 calcium, ACh EC80 antagonist mode; hits give low values; B-score at 10 µM; AID 628, 2007;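 active means calcium fluorescence response, raw or row-and-column corrected B-score, differing from the plate sample mean either way at a set confidence level, mostly lower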
S1P1 ag pot = S1P1 agonists and agonism potentiators, primary screen, cell-based, primary and confirmation screens, CRE-bla reporter; actives 0.57% (n = 56,000); S1P1 CRE-bla cells, forskolin, beta-lactamase FRET, potentiator mode; S1P1 agonist co-added at EC20, 2 nM; 100% = saturating reference agonist, 0% = basal; activation, % at 9.5 µM; Sphingosine 1-phosphate receptor 1 (Homo sapiens), P21453; AID 449, 2006;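 active means activation above a cutoff set at the mean activation of all tested compounds plus 3 SD, cut at about 54% in these data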;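 further: forskolin at 4 µM as EC80 and the EC20 agonist is SEW2871; 100% = SEW2871 at its EC100 plus forskolin at EC80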
D1 mod = D1 CRE-luciferase signal change, two-sided – cell-based, HEK293 D1, dopamine EC30, D1 allosteric modulator project, primary screen. actives 5.9% (n = 58,000). D(1A) dopamine receptor (Homo sapiens), P21728. B-score at 10 µM. dopamine EC30 potentiation; actives deviate in either direction;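 active means luminescence count or its row- and column-corrected plate score outside the 99.7% band of the plate's sample wells, on either side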
Target sequence (P21728 whole entry, looked up): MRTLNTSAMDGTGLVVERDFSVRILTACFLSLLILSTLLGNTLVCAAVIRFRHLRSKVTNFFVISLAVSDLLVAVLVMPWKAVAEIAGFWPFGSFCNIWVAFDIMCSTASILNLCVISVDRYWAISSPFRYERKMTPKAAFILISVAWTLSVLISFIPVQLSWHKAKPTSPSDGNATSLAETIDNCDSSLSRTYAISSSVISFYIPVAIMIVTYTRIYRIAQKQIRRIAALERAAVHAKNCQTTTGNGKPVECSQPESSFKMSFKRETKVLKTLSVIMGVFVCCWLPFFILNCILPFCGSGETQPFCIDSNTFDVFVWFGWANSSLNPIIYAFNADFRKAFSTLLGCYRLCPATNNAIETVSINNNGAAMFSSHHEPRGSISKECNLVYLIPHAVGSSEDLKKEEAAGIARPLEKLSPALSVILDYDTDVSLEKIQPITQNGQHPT
S1P3 ag = human S1P3 receptor agonists, primary screen, cell-based, primary and confirmation, NFAT-BLA reporter | Sphingosine 1-phosphate receptor 3 (Homo sapiens), Q99500 | S1P3 NFAT-BLA reporter cells, agonism, FRET ratio; relative to 1 µM S1P, basal subtracted | activation, % at 4.5 µM | actives 0.1% (n = 60,000);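 active means activation above the screen-wide mean plus 3 SD, cut at about 4.5% in these data, passing the limit was not always enough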
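Measure – % activation relative to 1 µM S1P (100%), per plate · System – stable CHO line with human S1P3, Gα16, NFAT-BLA reporter · Timing – cells plated overnight, compound 4 h 37 °C, substrate 2 h RT · Technique – fluorescent BLA substrate, ex 405 nm, em 460/535 nm ratio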
* hit, by the source's call; . = not tested or not shown.

SMILES	M1 ag	M1 antag	S1P1 ag pot	D1 mod	S1P3 ag
Cc1ccc(C)c(N(CC(=O)N(C)C)S(C)(=O)=O)c1	1.5	1.3*	.	-0.45	0
O=C(CCC1CCCC1)c1c(O)c2ccccc2oc1=O	8.2*	-2.1*	-2	-3.1*	0
c1ccc2c(c1)OCC(c1nn3c(Cn4nnc5ccccc54)nnc3s1)O2 (stereo not given)	-3.2*	-0.25	.	0.32	-1
CCn1cc(C(=O)NCC2CCCO2)c(=O)c2cc(S(=O)(=O)N3CCC(C)CC3)ccc21 (stereo not given)	0.95	-0.13	-12	-4.8*	0
O=c1[nH]c2cc3c(cc2cc1CN(Cc1nnnn1CC1CCCO1)C1CCCC1)OCO3 (stereo not given)	0.59	-1.1	15	-3.3*	0
COC(=O)c1sc(S(=O)(=O)N2CCN(c3ccccc3)CC2)c(C(=O)OC)c1C	-0.033	0.4	-23	.	0
O=C(O)CCCC(=O)Nc1ccc(Br)cc1C(=O)O	-0.11	0.17	1	0.57	0
Cc1ccc(CNC(=O)c2ccccc2NC(=O)CSc2nnnn2C)cc1	-0.37	-0.68	16	0.15	0
C=CCN1C(=O)C2(/C(=C(\O)c3ccc4c(c3)OCCO4)C(=O)C(=O)N2CCCOC)c2ccccc21 (stereo not given)	-0.32	-0.16	-5	-1.7	-2
CCOC(=O)Cc1csc(NS(=O)(=O)Cc2ccccc2)n1	-0.25	2.6*	-4	-0.0044	-1
CCCOC(=O)C1[C@H]2C(=O)N(CC3CCCO3)C[C@]23C=C[C@H]1O3 (stereo not given in full)	-0.8	0.28	-3	0.092	-1
O=C1NC(=S)S/C1=C1\Sc2ccccc2N1CCCS(=O)(=O)O	-1.5	0.05	-8	-2.9*	1
CC(=O)OC1C(OC(C)=O)N(C(C)=O)C(=O)N1C(C)=O (stereo not given)	1.7	1.9*	10	-0.62	-1
O=S(=O)(CCn1cccc1)CCn1cccc1	-0.52	2.2*	.	0.14	.
Cc1oc(-c2ccc3c(c2)OCCO3)cc1C(=O)O	-1.5	0.23	26	-6.2*	0
CCC(C)n1c(SC(C)C#N)nc2ccccc2c1=O (stereo not given)	0.064	-0.91	-13	-4.8*	2
CN(C)CCCNC(=O)C1CCNCC1	-0.018	-0.08	4	-3*	-1
CCSc1nsc(SCC)c1C(N)=O	0.49	0.015	.	0.87	.
O=C(CCn1c(=S)[nH]c2cc3c(cc2c1=O)OCO3)N1CCN(c2ccccn2)CC1	0.59	-0.58	.	0.029	.
O=C(CSc1ccc2nnc(-c3ccccc3)n2n1)N1CCCCC1	0.99	-0.013	4	-0.1	0
COc1cccc(C(c2sc3nc(C)nn3c2O)N2CCc3ccccc3C2)c1 (stereo not given)	-0.0022	-0.38	8	1.2	-1
CN(C)S(=O)(=O)c1ccc(C(=O)Nc2ccnn2C2CCCCC2)cc1	0.23	0.2	-3	-0.74	0
Cc1cc(C)nc(SCc2nnc(SCC(=O)NCc3ccco3)n2-c2ccccc2)n1	.	.	11	0.25	0
Cc1ccc(C(C)C)c(OCC(O)CN2CC(C)OC(C)C2)c1 (stereo not given)	0.14	-0.041	-5	-3.5*	0
C=CCSC1=C(C#N)C(c2ccc(C(C)C)cc2)CC(=O)N1 (stereo not given)	0.81	0.088	-8	0.75	0
SMILES	M1 ag	M1 antag	S1P1 ag pot	D1 mod	S1P3 ag
CC1CCN(CCNC(=O)c2ccc3c(=O)n(CCc4ccccc4)c(=O)[nH]c3c2)CC1	-2*	0.17	.	-1.1	.
COC(=O)c1cccc(S(=O)(=O)N2CCN(c3nc4ccccc4s3)CC2)c1	0.79	0.64	4	-2.8*	-2
Cc1ccc(N2CCN(CCc3nc4cc(NC(=O)c5ccco5)ccc4n3C)CC2)cc1	.	.	-8	-0.94	0
CN(C)CCNc1ncnc2c1cnn2-c1ccc(Cl)cc1	0.24	-1	-13	-4.7*	0
COc1cccc(NC(=O)CCN2CCC(C(N)=O)CC2)c1	.	.	-23	0.066	0
Nc1n[nH]c(S(=O)(=O)CCCc2ccccc2)n1	0.003	0.03	8	.	-1
Cc1ccc(CN(c2ccc(C(=O)N3CCCC3)cc2)S(C)(=O)=O)cc1	0.86	0.42	-13	0.39	-1
CCOC(=O)c1oc2ccc(S(=O)(=O)N3CCC(C)CC3)cc2c1C	-0.13	-0.57	.	1.4	.
C=CCOC(=O)C1=C(C)NC(=O)NC1c1cn(-c2ccccc2)nc1-c1cccs1 (stereo not given)	-0.22	-1.5	-23	2.1	0
Cc1c(C(=O)NCc2cccnc2)sc2nc(-c3ccc(F)cc3)cn12	1.1	-0.91	-16	-5.8*	-1
CCOC(=O)c1sc(NC(=O)c2ccc(Br)o2)cc1C	0.53	-0.66	.	-3.9*	.
CCOc1ccc(C2C(C#N)=C(N)SC(N)=C2C#N)c(OCC)c1	-0.046	-0.77	-9	0.8	-2
CC(=O)c1c(C)[nH]c(C(=O)Nc2ccc3c(c2)OCCO3)c1C	-0.034	-0.83	7	-2.7*	0
CC(=O)Oc1ccccc1C(=O)Oc1ccc(/C=N/n2cnnc2)cc1	-1	0.21	44	-3.3*	0
CC(C)C(CCN1C(=O)CCC1=O)C1CCOC(C)(C)C1 (stereo not given)	-0.31	0.25	.	.	.
CCn1c(SCC(=O)NCc2cccs2)nnc1-c1cccs1	0.23	0.13	.	-1.5	-1
CCn1cc(C(=O)Nc2ccc(C(=O)N3CCCC3)cc2)c(=O)c2ccc(C)nc21	0.052	0.084	-3	-0.25	0
COC(=O)C1=C(C)N=c2s/c(=C/c3ccoc3)c(=O)n2C1c1ccccc1 (stereo not given)	0.16	-0.12	.	-3.6*	.
COc1ccc2nc(NC(=O)c3ccoc3C)sc2c1	-0.2	0.066	6	-4.3*	-1
Cn1cnnc1Sc1nc2ccccc2nc1NS(=O)(=O)c1ccccc1	-0.043	-0.061	-4	-1	0
Cc1ccc2c(C)nc(NC3=NCN(CCc4ccccc4)CN3)nc2c1	0.57	-13*	-10	-2.2	-1
CC1Cc2ccccc2N1c1ncnc2nc[nH]c12 (stereo not given)	0.36	0.25	93*	1.5	0
CC(C)c1ccc(NC(=O)C2CC(=O)N=C(N)S2)cc1 (stereo not given)	-0.41	-0.027	-17	0.19	-1
Cc1cc(-c2nnc(-c3cc4ccccc4oc3=O)o2)c(C)n1-c1ccccc1	-0.065	0.5	.	0.62	.
COC(=O)c1cccc(COC(=O)c2ccccc2NC(=O)c2ccco2)c1	0.49	0.024	-27	2.8	-1
